According to ChEMBL document CHEMBL4052818, “Design, Synthesis, and Biological Assessment of Biased Allosteric Modulation of the Urotensin II Receptor Using Achiral 1,3,4-Benzotriazepin-2-one Turn Mimics” (J Med Chem, 2017):
Activity calls are given as the source filed them. The rule behind the calls is not given here.

Tests used:
[1] = biological target: T1, Urotensin-2 receptor (Rattus norvegicus) (UniProt P49684); assay: Allosteric modulation of urotensin-2 receptor in Sprague-Dawley rat thoracic aorta assessed as change in human urotensin-2-mediated aortic ring contraction by measuring urotensin-2 Emax at 10^-5M preincubated for 15 mins followed by urotensin-2 addition relative to KCl (reference value: 103 +/- 2%)
T1 sequence (whole entry): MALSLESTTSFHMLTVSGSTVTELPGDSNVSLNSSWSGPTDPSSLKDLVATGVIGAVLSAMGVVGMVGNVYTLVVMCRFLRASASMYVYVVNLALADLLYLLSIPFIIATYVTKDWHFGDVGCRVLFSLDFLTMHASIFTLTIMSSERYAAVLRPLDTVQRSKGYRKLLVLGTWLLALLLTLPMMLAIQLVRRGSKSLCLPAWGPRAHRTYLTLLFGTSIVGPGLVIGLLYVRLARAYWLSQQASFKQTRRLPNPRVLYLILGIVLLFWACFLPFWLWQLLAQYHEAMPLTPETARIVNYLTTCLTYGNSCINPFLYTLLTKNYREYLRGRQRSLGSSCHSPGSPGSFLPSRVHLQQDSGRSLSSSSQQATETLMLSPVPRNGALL

[2] = biological target: T1, Urotensin-2 receptor (Rattus norvegicus); assay: Allosteric modulation of urotensin-2 receptor in Sprague-Dawley rat thoracic aorta assessed as change in URP-mediated aortic ring contraction by measuring URP Emax at 10^-5M preincubated for 15 mins followed by URP addition relative to KCl (reference value: 118 +/- 2%)
[3] = biological target: T1, Urotensin-2 receptor (Rattus norvegicus); assay: Agonist activity at urotensin-2 receptor in Sprague-Dawley rat thoracic aorta assessed as induction of aortic ring contraction at 10^-5 M incubated for 15 mins
Summary of the method: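 Endothelium-denuded 4 mm thoracic aortic rings from adult male rats (250–300 g) were held in organ baths of oxygenated Krebs–Henseleit. A 40 mM KCl contraction served as the initial control. Each analogue was added alone at 10−5 M, and the contraction was expressed as % of the KCl response.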

[4] = biological target: T2, Urotensin-2 receptor (Homo sapiens) (UniProt Q9UKP6); assay: Agonist activity at human urotensin-2 receptor expressed in HEK293 cells assessed as Gq activation at 10^-5 M […] by BRET assay; type: cell-based
T2 sequence (whole entry): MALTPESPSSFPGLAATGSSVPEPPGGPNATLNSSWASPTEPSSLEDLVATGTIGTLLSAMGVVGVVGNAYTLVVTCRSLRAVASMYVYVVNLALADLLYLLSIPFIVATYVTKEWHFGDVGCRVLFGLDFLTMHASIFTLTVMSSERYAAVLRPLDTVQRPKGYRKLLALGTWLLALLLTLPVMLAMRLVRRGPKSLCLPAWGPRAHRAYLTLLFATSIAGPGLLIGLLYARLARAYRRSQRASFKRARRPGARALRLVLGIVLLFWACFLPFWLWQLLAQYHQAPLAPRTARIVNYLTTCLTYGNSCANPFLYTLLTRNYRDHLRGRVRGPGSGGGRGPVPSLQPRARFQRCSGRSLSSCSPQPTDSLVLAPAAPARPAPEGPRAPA
Summary of the method: (§1)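 HEK293-UT cells were transfected with a polycistronic BRET biosensor, 2.5 μg for Gq or 0.5 μg for G12, and grown about 40 h. They were then held 2 h in PBS with 0.1% glucose. The analogue (10−5 M) was added alone with coelenterazine 400A. The GFP10/RlucII ratio (515/410 nm) was read over 5 min and normalized to hUII or URP at 10−5 M.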

[5] = biological target: T2, Urotensin-2 receptor (Homo sapiens); assay: Agonist activity at human urotensin-2 receptor expressed in HEK293 cells assessed as G12 activation at 10^-5 M […] by BRET assay; type: cell-based; summary of the method: as §1
[6] = biological target: T2, Urotensin-2 receptor (Homo sapiens); assay: Allosteric modulation of human urotensin-2 receptor expressed in HEK293 cells assessed as change in human urotensin-2-induced Gq activation by measuring urotensin-2 Emax at 10^-5 M preincubated for 30 mins followed by urotensin-2 addition by BRET assay (reference value: 100 +/- 3%); type: cell-based
[7] = biological target: T2, Urotensin-2 receptor (Homo sapiens); assay: Allosteric modulation of human urotensin-2 receptor expressed in HEK293 cells assessed as change in URP-induced Gq activation by measuring URP Emax at 10^-5 M preincubated for 30 mins followed by URP addition by BRET assay (reference value: 100 +/- 3%); type: cell-based
[8] = biological target: T2, Urotensin-2 receptor (Homo sapiens); assay: Allosteric modulation of human urotensin-2 receptor expressed in HEK293 cells assessed as change in human urotensin-2-induced G12 activation by measuring urotensin-2 Emax at 10^-5 M preincubated for 30 mins followed by urotensin-2 addition by BRET assay (reference value: 100 +/- 6%); type: cell-based
[9] = biological target: T2, Urotensin-2 receptor (Homo sapiens); assay: Allosteric modulation of human urotensin-2 receptor expressed in HEK293 cells assessed as change in URP-induced G12 activation by measuring URP Emax at 10^-5 M preincubated for 30 mins followed by URP addition by BRET assay (reference value: 100 +/- 7%); type: cell-based
[10] = biological target: T1, Urotensin-2 receptor (Rattus norvegicus); assay: Allosteric modulation of urotensin-2 receptor in Sprague-Dawley rat thoracic aorta assessed as change in human urotensin-2-mediated aortic ring contraction by measuring urotensin-2 Emax at 1 uM preincubated for 15 mins followed by urotensin-2 addition relative to KCl (reference value: 103 +/- 2%)
[11] = biological target: T1, Urotensin-2 receptor (Rattus norvegicus); assay: Allosteric modulation of urotensin-2 receptor in Sprague-Dawley rat thoracic aorta assessed as change in URP-mediated aortic ring contraction by measuring URP Emax at 1 uM preincubated for 15 mins followed by URP addition relative to KCl (reference value: 118 +/- 2%)

| SMILES | Emax [1] [%] | Emax [2] [%] | Activity [3] [%] | Activity [4] | Activity [5] | Emax [6] [%] | Emax [7] [%] | Emax [8] [%] | Emax [9] [%] | Emax [10] [%] | Emax [11] [%] |
| --- | --- | --- | --- | --- | --- | --- | --- | --- | --- | --- | --- |
| NCCCN1N=C(CCc2nc3ccccc3s2)c2ccccc2N(Cc2ccc3ccccc3c2)C1=O | 45 | 117 | < 8 | inactive | inactive | 87 | 82 | 96 | 115 | – | – |
| NCCCCN1N=C(CCc2ccc(O)cc2)c2ccccc2N(Cc2ccc3ccccc3c2)C1=O | 98 | 75 | < 8 | inactive | inactive | 83 | 78 | 98 | 90 | – | – |
| CC(C)[C@H](NC(=O)[C@@H]1CSSC[C@H](NC(=O)[C@H](C)N)C(=O)N[C@@H](Cc2ccccc2)C(=O)N[C@@H](Cc2ccc(-c3ccccc3)cc2)C(=O)N[C@@H](CCCCN)C(=O)N[C@@H](Cc2ccc(O)cc2)C(=O)N1)C(=O)O | – | – | – | – | – | – | – | – | – | 61 | 102 |
| NCCCCN1N=C(CCc2nc3ccccc3s2)c2ccccc2N(Cc2cccc3ccccc23)C1=O | 100 | 124 | < 8 | – | – | – | – | – | – | – | – |
| COc1ccc(CCC2=NN(CCCCN)C(=O)N(Cc3ccc(-c4ccccc4)cc3)c3ccccc32)cc1 | 82 | 84 | < 8 | – | – | – | – | – | – | – | – |
| NCCCCN1N=C(CCc2nc3ccccc3s2)c2ccccc2N(Cc2ccc3ccccc3c2)C1=O | 73 | 111 | < 8 | – | – | – | – | – | – | – | – |
| CNCCCCN1N=C(CCc2nc3ccccc3s2)c2ccccc2N(Cc2cccc3ccccc23)C1=O | 99 | 99 | < 8 | – | – | – | – | – | – | – | – |
| COc1ccc(CCC2=NN(CCCN)C(=O)N(Cc3ccc(-c4ccccc4)cc3)c3ccccc32)cc1 | 59 | 47 | < 8 | – | – | – | – | – | – | – | – |
| NCCCN1N=C(CCc2ccc(O)cc2)c2ccccc2N(Cc2ccc(-c3ccccc3)cc2)C1=O | 95 | 90 | < 8 | – | – | – | – | – | – | – | – |
| NCCCCN1N=C(/C=C/c2ccc(O)cc2)c2ccccc2N(Cc2ccc3ccccc3c2)C1=O | 55 | 114 | < 8 | – | – | – | – | – | – | – | – |
| NCCCCN1N=C(/C=C/c2ccc(O)cc2)c2ccccc2N(Cc2ccc(-c3ccccc3)cc2)C1=O | 48 | 118 | < 8 | inactive | inactive | 92 | 92 | 103 | 72 | – | – |
| COc1ccc(/C=C/C2=NN(CCCCN)C(=O)N(Cc3ccc4ccccc4c3)c3ccccc32)cc1 | 108 | 110 | < 8 | – | – | – | – | – | – | – | – |
| CNCCCN1N=C(CCc2nc3ccccc3s2)c2ccccc2N(Cc2ccc(-c3ccccc3)cc2)C1=O | 76 | 110 | < 8 | – | – | – | – | – | – | – | – |
| NCCCN1N=C(CCc2ccc(O)cc2)c2ccccc2N(Cc2ccc3ccccc3c2)C1=O | 107 | 96 | < 8 | – | – | – | – | – | – | – | – |
| COc1ccc(/C=C/C2=NN(CCCCN)C(=O)N(Cc3ccc(-c4ccccc4)cc3)c3ccccc32)cc1 | 83 | 284 | < 8 | inactive | inactive | 80 | 83 | 96 | 106 | – | – |
| CNCCCCN1N=C(CCc2nc3ccccc3s2)c2ccccc2N(Cc2ccc(-c3ccccc3)cc2)C1=O | 90 | 91 | < 8 | – | – | – | – | – | – | – | – |

Second part, the compound after the results:

| Emax [1] [%] | Emax [2] [%] | Activity [3] [%] | Activity [4] | Activity [5] | Emax [6] [%] | Emax [7] [%] | Emax [8] [%] | Emax [9] [%] | Emax [10] [%] | Emax [11] [%] | SMILES |
| --- | --- | --- | --- | --- | --- | --- | --- | --- | --- | --- | --- |
| 55 | 41 | < 8 | – | – | – | – | – | – | – | – | COc1ccc(CCC2=NN(CCCN)C(=O)N(Cc3ccc4ccccc4c3)c3ccccc32)cc1 |
| 55 | 72 | < 8 | – | – | – | – | – | – | – | – | COc1ccc(CCC2=NN(CCCCN)C(=O)N(Cc3ccc4ccccc4c3)c3ccccc32)cc1 |
| 106 | 194 | < 8 | – | – | – | – | – | – | – | – | COc1ccc(/C=C/C2=NN(CCCN)C(=O)N(Cc3ccc(-c4ccccc4)cc3)c3ccccc32)cc1 |
| 100 | 101 | < 8 | – | – | – | – | – | – | – | – | NCCCN1N=C(CCc2nc3ccccc3s2)c2ccccc2N(Cc2cccc3ccccc23)C1=O |
| 118 | 86 | < 8 | – | – | – | – | – | – | – | – | NCCCCN1N=C(CCc2ccc(O)cc2)c2ccccc2N(Cc2ccc(-c3ccccc3)cc2)C1=O |
| 68 | 112 | < 8 | – | – | – | – | – | – | – | – | NCCCCN1N=C(CCc2nc3ccccc3s2)c2ccccc2N(Cc2ccc(-c3ccccc3)cc2)C1=O |
| 51 | 115 | < 8 | – | – | – | – | – | – | – | – | NCCCN1N=C(/C=C/c2ccc(O)cc2)c2ccccc2N(Cc2ccc(-c3ccccc3)cc2)C1=O |
| 76 | 120 | < 8 | – | – | – | – | – | – | – | – | COc1ccc(/C=C/C2=NN(CCCN)C(=O)N(Cc3ccc4ccccc4c3)c3ccccc32)cc1 |
| 87 | 114 | < 8 | – | – | – | – | – | – | – | – | CNCCCCN1N=C(CCc2nc3ccccc3s2)c2ccccc2N(Cc2ccc3ccccc3c2)C1=O |
| 75 | 99 | < 8 | – | – | – | – | – | – | – | – | NCCCN1N=C(CCc2nc3ccccc3s2)c2ccccc2N(Cc2ccc(-c3ccccc3)cc2)C1=O |
| 59 | 111 | < 8 | – | – | – | – | – | – | – | – | NCCCN1N=C(/C=C/c2ccc(O)cc2)c2ccccc2N(Cc2ccc3ccccc3c2)C1=O |
